Laboratory results reported in ChEMBL document CHEMBL3272327, “Hypocholesterolemic activity of 1,3-bis(substituted phenoxy)-2-propanones” (J Med Chem, 1976).

Assays:
Rattus norvegicus [1] = assay: Hypocholesterolemic activity in rat assessed as [14C]palmitic acid level in feces at 10 mg/kg/day administered for 1 week measured after 22 hrs on day 7 by scintillation counting analysis (reference value: 75.52 +/- 6.21%); assay type: functional
Summary of the method: (§1)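 Male Sprague-Dawley rats on lab chow dosed orally once daily for 1 week at 10 mg/kg/day, suspended in 1% CMC, or given vehicle alone. On day 7, 5 μCi [1-14C]palmitic acid given orally. Killed after 22 hr; organs made into 10% water homogenates. Aliquots of 0.1 cc of homogenate, urine, blood or feces were digested and scintillation counted. Output is % of dose per tissue, N = 6.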

Rattus norvegicus [2] = assay: Hypocholesterolemic activity in rat assessed as [14C]cholesterol level in kidney at 10 mg/kg/day administered for 1 week measured after 22 hrs on day 7 by scintillation counting analysis (reference value: 0.69 +/- 0.27%); assay type: functional
Summary of the method: (§2)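 Male rats were dosed orally for 1 week (10 mg/kg/day) or with 1% CMC. On day 7 they received 5 μCi [4-14C]cholesterol orally and were killed after 22 hr. Organs were homogenized (10% in water); 0.1-cc aliquots of homogenate, urine, blood or feces were digested with Protosol. Samples were counted in toluene/Triton X-100 (2:1) scintillant with 0.4% PPO and 0.01% POPOP. Results are % of dose per tissue, N = 6.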

Rattus norvegicus [3] = assay: Effect on vas deferens and epididymis weight in rat at 5 mg/kg/day administered for 16 days measured 24 hrs after last drug dosage relative to total body weight (reference value: 0.22 +/- 0.04%); assay type: ADME, organism-based; conditions: in vivo
Rattus norvegicus [4] = assay: Effect on body weight in rat at 10 mg/kg/day administered for 16 days measured on day 7 (reference value: 173 +/- 12 gms); assay type: ADME, organism-based; conditions: in vivo, 384 h
Summary of the method: (§3)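 Male Sprague-Dawley rats with chow and water ad libitum. Compound suspended in 1% CMC-water and given orally by intubation needle at 11:00 a.m., 1, 5, 10 or 50 mg/kg/day, for 16 days. Body weight (g) recorded on days 0, 7 and 16. N = 8.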

Rattus norvegicus [5] = assay: Hypocholesterolemic activity in [14C]palmitic acid-treated rat assessed as decrease in 14C fatty acid incorporation into triglyceride fraction in liver at 10 mg/kg/day administered for 1 week by scintillation counting analysis; assay type: functional; set-up: scale not given: the % may be the effect or the level left
Rattus norvegicus [6] = assay: Effect on testes weight in rat at 5 mg/kg/day administered for 16 days measured 24 hrs after last drug dosage relative to total body weight (reference value: 1.08 +/- 0.08%); assay type: ADME, organism-based, Testis; conditions: in vivo
Rattus norvegicus [7] = assay: Effect on heart weight in rat at 5 mg/kg/day administered for 16 days measured 24 hrs after last drug dosage relative to total body weight (reference value: 0.37 +/- 0.04%); assay type: ADME, organism-based; conditions: in vivo
Rattus norvegicus [8] = assay: Hypocholesterolemic activity in rat assessed as [14C]cholesterol level in liver at 10 mg/kg/day administered for 1 week measured after 22 hrs on day 7 by scintillation counting analysis (reference value: 19.80 +/- 2.93%); assay type: functional; summary of the method: as §2
Rattus norvegicus [9] = assay: Effect on kidney weight in rat at 1 mg/kg/day administered for 16 days measured 24 hrs after last drug dosage relative to total body weight (reference value: 0.92 +/- 0.04%); assay type: ADME, organism-based; conditions: in vivo
Rattus norvegicus [10] = assay: Increase in lipase level in rat serum at 10 mg/kg/day administered for 16 days relative to control; assay type: functional
Summary of the method: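 Male Sprague-Dawley rats on rodent chow and water ad libitum; compound suspended in 1% CMC-H2O, 10 mg/kg/day by oral intubation, dose set from weekly weights; controls given 1% CMC. Serum lipase measured with a commercial serum lipase kit after 16 days of dosing; value given as percent of control, N = 8; p by Student's t test.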

Rattus norvegicus [11] = assay: Effect on brain weight in rat at 5 mg/kg/day administered for 16 days measured 24 hrs after last drug dosage relative to total body weight (reference value: 0.67 +/- 0.05%); assay type: ADME, organism-based; conditions: in vivo
Rattus norvegicus [12] = assay: Effect on DNA content in rat liver at 10 mg/kg/day administered for 16 days (reference value: 100 +/- 25%); assay type: ADME, organism-based; conditions: in vivo, 384 h
Rattus norvegicus [13] = assay: Effect on heart weight in rat at 1 mg/kg/day administered for 16 days measured 24 hrs after last drug dosage relative to total body weight (reference value: 0.37 +/- 0.04%); assay type: ADME, organism-based; conditions: in vivo
Rattus norvegicus [14] = assay: Hypocholesterolemic activity in Sprague-Dawley rat assessed as serum cholesterol level at 5 mg/kg/day, po administered via intubation measured on day 10 by Liebermann-Burchard reaction (reference value: 100 +/- 7%); assay type: functional
Rattus norvegicus [15] = assay: Hypocholesterolemic activity in rat assessed as [14C]cholesterol level in small intestine at 10 mg/kg/day administered for 1 week measured after 22 hrs on day 7 by scintillation counting analysis (reference value: 22.09 +/- 5.68%); assay type: functional; summary of the method: as §2
Rattus norvegicus [16] = assay: Effect on body weight in rat at 50 mg/kg/day administered for 16 days measured on day 16 (reference value: 233 +/- 16 gms); assay type: ADME, organism-based; conditions: in vivo, 384 h; summary of the method: as §3
Rattus norvegicus [17] = assay: Effect on heart weight in rat at 10 mg/kg/day administered for 16 days measured 24 hrs after last drug dosage relative to total body weight (reference value: 0.37 to 0.43%); assay type: ADME, organism-based; conditions: in vivo
Rattus norvegicus [18] = assay: Hypocholesterolemic activity in Sprague-Dawley rat assessed as serum cholesterol level at 1 mg/kg/day, po administered via intubation measured on day 10 by Liebermann-Burchard reaction (reference value: 100 +/- 7%); assay type: functional
Rattus norvegicus [19] = assay: Hypocholesterolemic activity in rat assessed as serum glycerol level at 10 mg/kg/day administered for 14 days (reference value: 100 +/- 39%); assay type: functional
Rattus norvegicus [20] = assay: Hypocholesterolemic activity in [14C]palmitic acid-treated rat assessed as decrease in 14C fatty acid incorporation into phospholipid fraction in liver at 10 mg/kg/day administered for 1 week by scintillation counting analysis; assay type: functional; set-up: scale not given: the % may be the effect or the level left
Rattus norvegicus [21] = assay: Hypocholesterolemic activity in rat assessed as [14C]palmitic acid recovery at 10 mg/kg/day administered for 1 week measured after 22 hrs on day 7 by scintillation counting analysis (reference value: 98%); assay type: functional; summary of the method: as §1
Rattus norvegicus [22] = assay: Hypocholesterolemic activity in Sprague-Dawley rat assessed as serum cholesterol level at 50 mg/kg/day, po administered via intubation measured on day 16 by Liebermann-Burchard reaction (reference value: 100 +/- 8%); assay type: functional
Rattus norvegicus [23] = assay: Effect on food intake in rat at 50 mg/kg/day measured during first week (reference value: 19.1 +/- 1.7 gms); assay type: ADME, organism-based; conditions: in vivo
Summary of the method: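 Male rats dosed orally at 1, 5, 10 or 50 mg/kg/day in 1% CMC. Average food intake in grams per rat per week measured over a 2-week period, first and second weeks reported separately. N = 8, Student's t test against the 1% CMC control.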

Rattus norvegicus [24] = assay: Hypocholesterolemic activity in rat assessed as [14C]cholesterol level in large intestine at 10 mg/kg/day administered for 1 week measured after 22 hrs on day 7 by scintillation counting analysis (reference value: 19.12 +/- 5.62%); assay type: functional; summary of the method: as §2
Rattus norvegicus [25] = assay: Effect on spleen weight in rat at 5 mg/kg/day administered for 16 days measured 24 hrs after last drug dosage relative to total body weight (reference value: 0.55 +/- 0.12%); assay type: ADME, organism-based; conditions: in vivo
Rattus norvegicus [26] = assay: Effect on liver weight in rat at 1 mg/kg/day administered for 16 days measured 24 hrs after last drug dosage relative to total body weight (reference value: 4.22 +/- 0.29%); assay type: ADME, organism-based; conditions: in vivo
Rattus norvegicus [27] = assay: Hypocholesterolemic activity in rat assessed as [14C]palmitic acid level in kidney at 10 mg/kg/day administered for 1 week measured after 22 hrs on day 7 by scintillation counting analysis (reference value: 0.68 +/- 0.16%); assay type: functional; summary of the method: as §1

Cc1ccc(OCC(=O)COc2ccc(C)cc2)cc1
Activity (Rattus norvegicus [1]): 63.52%
Activity (Rattus norvegicus [2]): 1.29%
Activity (Rattus norvegicus [3]): 0.21%
Activity (Rattus norvegicus [4]): 164 g
Activity (Rattus norvegicus [5]): 53%
Activity (Rattus norvegicus [6]): 1.03%
Activity (Rattus norvegicus [7]): 0.43%
Activity (Rattus norvegicus [8]): 22.19%
Activity (Rattus norvegicus [9]): 0.79%
fold change (FC) (Rattus norvegicus [10]): 2
Activity (Rattus norvegicus [11]): 0.73%
Activity (Rattus norvegicus [12]): 81%
Activity (Rattus norvegicus [13]): 0.38%
Activity (Rattus norvegicus [14]): 58%
Activity (Rattus norvegicus [15]): 22.56%
Activity (Rattus norvegicus [16]): 232 g
Activity (Rattus norvegicus [17]): 0.38%
Activity (Rattus norvegicus [18]): 71%
Activity (Rattus norvegicus [19]): 24%
Activity (Rattus norvegicus [20]): 16%
Activity (Rattus norvegicus [21]): 96.75%
Activity (Rattus norvegicus [22]): 44%
Activity (Rattus norvegicus [23]): 18.9 g
Activity (Rattus norvegicus [24]): 12.84%
Activity (Rattus norvegicus [25]): 0.44%
Activity (Rattus norvegicus [26]): 4%
Activity (Rattus norvegicus [27]): 0.94%
